The values that follow come from PMC5299035 (Drug development research, 2016).

Type in all cases: cell-based
The subject of one test is human neutrophils. In words: Ca2+ mobilization assay in human neutrophils. Particulars: for Ca2+ flux human neutrophils efficacy: % of the response induced by 5 nM fMLF; for EC50: Homo sapiens, Neutrophil, read-out: Ca2+ flux human neutrophils EC50. In a few lines: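 Neutrophils from healthy donors were purified by dextran sedimentation, Histopaque 1077 gradient and hypotonic red-cell lysis (>95% pure, >98% viable). After Fluo-4 AM loading (1.25 μg/mL final, 30 min, 37 °C, dark), cells were seeded at 2 × 10^5/well in HBSS with Ca2+/Mg2+. Fluorescence (485/538 nm) was tracked every 5 s for 240 s at room temperature. Maximum change over baseline was normalised, and EC50 came from a 5-6-point nonlinear fit.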

Another test has as its target T1, FPR1 (Homo sapiens, UniProt P21462).
T1 sequence (P21462 1-350): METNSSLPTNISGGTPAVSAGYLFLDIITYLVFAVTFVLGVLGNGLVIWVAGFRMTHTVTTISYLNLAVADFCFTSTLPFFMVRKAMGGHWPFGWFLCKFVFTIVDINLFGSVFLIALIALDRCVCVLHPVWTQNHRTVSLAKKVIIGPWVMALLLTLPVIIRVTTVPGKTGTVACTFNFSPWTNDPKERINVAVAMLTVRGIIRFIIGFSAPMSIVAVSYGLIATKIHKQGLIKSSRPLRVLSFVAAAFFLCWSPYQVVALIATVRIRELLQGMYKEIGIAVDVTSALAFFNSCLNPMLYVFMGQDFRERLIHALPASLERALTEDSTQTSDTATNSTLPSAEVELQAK
Description: Ca2+ mobilization assay in FPR1-HL60 cells. Particulars: for Ca2+ flux FPR1-HL60 efficacy: % of the response induced by 5 nM fMLF; for Emax: read-out: Ca2+ flux FPR1-HL60 efficacy. In a few lines:
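FPR1-transfected HL60 cells were grown in RPMI 1640 with 10% heat-inactivated FCS, 10 mM HEPES and G418 (1 mg/mL). Cells were loaded with Fluo-4 AM (1.25 μg/mL final) for 30 min at 37 °C in the dark, then washed and seeded in HBSS+ at 2 × 10^5 cells/well. Fluorescence (485/538 nm) was read every 5 s for 240 s at room temperature after compound addition. Peak rise over baseline was set against 5 nM fMLF (100%). EC50 came from nonlinear regression of 5-6-point curves, mean of three independent experiments. No activity meant no response within 2 min (limits: efficacy >20%, EC50 <50 μM).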

The next test addresses T2, FPR2 (Homo sapiens, UniProt P25090).
T2 sequence (P25090 1-351): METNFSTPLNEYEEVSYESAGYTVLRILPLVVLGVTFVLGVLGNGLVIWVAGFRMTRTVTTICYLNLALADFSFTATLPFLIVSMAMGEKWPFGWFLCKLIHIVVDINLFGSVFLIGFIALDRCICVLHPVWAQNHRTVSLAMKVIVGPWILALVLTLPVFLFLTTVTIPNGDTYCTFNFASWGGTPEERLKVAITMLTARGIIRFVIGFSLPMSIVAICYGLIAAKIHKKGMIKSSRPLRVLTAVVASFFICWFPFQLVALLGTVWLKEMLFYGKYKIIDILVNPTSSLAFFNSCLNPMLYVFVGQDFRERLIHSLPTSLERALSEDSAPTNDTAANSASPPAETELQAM
In words: Ca2+ mobilization assay in FPR2-HL60 cells. Particulars: for Ca2+ flux FPR2-HL60 efficacy: % of the response induced by 5 nM WKYMVm; for Emax: read-out: Ca2+ flux FPR2-HL60 efficacy. In a few lines:
(§1)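 FPR2- or FPR3-transfected HL60 cells were grown in RPMI 1640 with 10% heat-inactivated FCS and G418 1 mg/mL. Cells were loaded with Fluo-4 AM (1.25 μg/mL final) for 30 min at 37 °C in the dark, washed, and seeded at 2 × 10^5 cells/well in HBSS+. Fluorescence (ex 485/em 538 nm) was read every 5 s for 240 s at room temperature. Peak rise over baseline was normalised to the reference agonist. EC50 came from 5-6-point nonlinear regression over three independent experiments.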

Another test addresses T3, FPR3 (Homo sapiens, UniProt P25089).
T3 sequence (P25089 1-353): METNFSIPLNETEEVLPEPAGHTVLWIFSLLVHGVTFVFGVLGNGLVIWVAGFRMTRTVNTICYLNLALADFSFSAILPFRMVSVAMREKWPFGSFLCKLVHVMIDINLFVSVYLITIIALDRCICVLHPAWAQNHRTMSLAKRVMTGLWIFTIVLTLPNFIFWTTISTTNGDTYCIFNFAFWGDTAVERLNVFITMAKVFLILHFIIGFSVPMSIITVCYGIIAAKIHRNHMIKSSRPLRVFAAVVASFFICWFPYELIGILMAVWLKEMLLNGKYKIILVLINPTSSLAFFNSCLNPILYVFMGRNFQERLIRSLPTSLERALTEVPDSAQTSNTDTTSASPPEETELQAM
In words: Ca2+ mobilization assay in FPR3-HL60 cells. As to conditions: for Ca2+ flux FPR3-HL60 efficacy: % of the response induced by 10 nM WKYMVm; for Emax: read-out: Ca2+ flux FPR3-HL60 efficacy. In a few lines:
as §1

The test system of another test is mouse neutrophils. In words: Ca2+ mobilization assay in mouse neutrophils. Particulars: for Ca2+ flux mouse neutrophils efficacy: % of the response induced by 10 nM WKYMVm; for Ca2+ flux mouse neutrophils EC50: N.A. = no activity (no response during first 2 min). In a few lines:
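Bone marrow was flushed from BALB/c mouse tibias and femurs and separated on a Percoll gradient (45/50/55/62/81%, 1600g, 30 min, 10 °C). Red cells were removed over Histopaque 1119. Neutrophils were loaded with Fluo-4 AM (1.25 μg/mL final) for 30 min at 37 °C, seeded in HBSS+ at 2 × 10^5 cells/well, and read at 485/538 nm every 5 s for 240 s at room temperature. Responses were normalized to 10 nM WKYMVm. EC50 came from nonlinear regression of 5-6-point curves, three experiments.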

A further test addresses T4, mouse Fpr1 (Mus musculus, UniProt P33766).
T4 sequence (P33766 1-364): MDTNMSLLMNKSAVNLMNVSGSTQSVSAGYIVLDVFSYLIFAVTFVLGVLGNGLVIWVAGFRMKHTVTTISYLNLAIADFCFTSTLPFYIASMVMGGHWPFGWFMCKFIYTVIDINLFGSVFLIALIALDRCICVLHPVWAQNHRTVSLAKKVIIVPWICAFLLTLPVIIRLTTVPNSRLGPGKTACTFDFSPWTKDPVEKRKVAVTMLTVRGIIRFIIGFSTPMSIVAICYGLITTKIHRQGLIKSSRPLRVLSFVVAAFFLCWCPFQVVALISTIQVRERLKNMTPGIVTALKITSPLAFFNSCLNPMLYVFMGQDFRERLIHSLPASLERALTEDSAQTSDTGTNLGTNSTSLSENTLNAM
In words: Ca2+ mobilization assay in mFpr1-RBL cells. Particulars: for Ca2+ flux mFpr1-RBL efficacy: % of the response induced by 10 nM WKYMVm; for Ca2+ flux mFpr1-RBL EC50: RBL cells transfected with mouse Fpr1, N.A. = no activity. In a few lines:
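RBL-2H3 rat basophilic leukemia cells transfected with mouse Fpr1 were kept in DMEM with 20% FBS and G418 250 μg/ml. Cells were dye-loaded with Fluo-4 AM (1.25 μg/mL final) for 30 min at 37 °C and plated at 2 × 10^5/well in HBSS+. Fluorescence (485/538 nm) was followed every 5 s for 240 s at room temperature. Peak over baseline was normalised, and EC50 was taken by 5-6-point nonlinear regression, averaged from three independent experiments.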

The target in the next test is T5, mouse Fpr2 (Mus musculus, UniProt O88536).
T5 sequence (O88536 1-351): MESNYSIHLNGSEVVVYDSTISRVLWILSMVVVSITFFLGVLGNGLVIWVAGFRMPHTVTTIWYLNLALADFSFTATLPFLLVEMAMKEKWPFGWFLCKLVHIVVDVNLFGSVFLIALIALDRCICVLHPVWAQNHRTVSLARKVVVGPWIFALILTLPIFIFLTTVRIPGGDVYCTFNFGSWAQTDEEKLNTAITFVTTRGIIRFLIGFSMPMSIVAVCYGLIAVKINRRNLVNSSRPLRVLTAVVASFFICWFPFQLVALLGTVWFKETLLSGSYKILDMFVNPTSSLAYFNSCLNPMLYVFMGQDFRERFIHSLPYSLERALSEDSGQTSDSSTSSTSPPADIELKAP
Description: Ca2+ mobilization assay in mFpr2-RBL cells. As to conditions: for Ca2+ flux mFpr2-RBL efficacy: % of the response induced by 10 nM WKYMVm; for Ca2+ flux mFpr2-RBL EC50: RBL cells transfected with mouse Fpr2, N.A. = no activity. In a few lines: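 RBL-2H3 cells stably expressing mouse Fpr2 were grown in DMEM with 20% FBS, 10 mM HEPES and G418 (250 μg/ml). Fluo-4 AM (1.25 μg/mL final) was loaded for 30 min at 37 °C in the dark. Cells were seeded in HBSS+ at 2 × 10^5 cells/well, and fluorescence (485/538 nm) was read every 5 s for 240 s at room temperature. Peak rise was normalized to 10 nM WKYMVm (100%). EC50 came from nonlinear regression of 5-6-point curves over three independent experiments.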

Regarding `CC1=NN(CC(=O)Nc2ccc(Br)cc2)C(=O)CC1c1ccccc1` (racemic) [(±)-6b, (±)N-(4-Bromophenyl)-2-[3-methyl-6-oxo-4-phenyl-5,6-dihydropyridazin-1(4H)-yl]acetamide], the “Ca2+ flux human neutrophils efficacy” value in the test with human neutrophils was found to be 75%. Moreover, the “Ca2+ flux FPR1-HL60 efficacy” value at FPR1 was found to be 90%. In addition, the “Ca2+ flux FPR2-HL60 efficacy” value on FPR2 amounted to 110%. Also, the “Ca2+ flux FPR3-HL60 efficacy” value at FPR3 stood at 120%. The “Ca2+ flux mouse neutrophils efficacy” value in the test on mouse neutrophils stood at 160%. Besides, the “Ca2+ flux mFpr1-RBL efficacy” value at mouse Fpr1 is 60%. For the same compound, the “Ca2+ flux mFpr2-RBL efficacy” value on mouse Fpr2 is reported as 220%.

As to `COc1cccc(Cc2c(-c3ccccc3)c(C)nn(CC(=O)Nc3ccc(Br)cc3)c2=O)c1` [4f, N-(4-Bromophenyl)-2-[5-(3-methoxybenzyl)-3-methyl-6-oxo-4-phenylpyridazin-1(6H)-yl]acetamide], the EC50 in the test with human neutrophils came to 5400 ± 260 nM. Besides, the Emax on FPR1 is 160%. For the same compound, in the test with mouse neutrophils, the “Ca2+ flux mouse neutrophils efficacy” value came out at 95%. On mouse Fpr2, the midpoint of the response, the EC50, lay at 28800 ± 5200 nM and the “Ca2+ flux mFpr2-RBL efficacy” value turned out to be 180%.

For `COc1ccc(Cc2c(C)c(C)nn(CC(=O)Nc3ccc(Br)cc3)c2=O)cc1` [4b, N-(4-Bromophenyl)-2-[5-(4-methoxybenzyl)-3,4-dimethyl-6-oxopyridazin-1(6H)-yl]acetamide], the EC50 is 270 ± 25 nM in the test on human neutrophils and 130 ± 32 nM on FPR3. Besides, the Emax at FPR1 is 60%; at FPR2, 95%; at FPR3, 100%. Further, the “Ca2+ flux mouse neutrophils EC50” value in the test on mouse neutrophils is on record as “complete inactivity”. Besides, at mouse Fpr1, the “Ca2+ flux mFpr1-RBL EC50” value is given as “complete inactivity”. Further, at mouse Fpr2, the “Ca2+ flux mFpr2-RBL EC50” value is on record as “complete inactivity”.

Consider `Cc1cc(=O)n(CC(=O)Nc2ccc(Br)cc2)nc1C` [7a, N-(4-Bromophenyl)-2-[3,4-dimethyl-6-oxopyridazin-1(6H)-yl]acetamide], for which the EC50 with human neutrophils came to 2000 ± 290 nM; on FPR1 it was 5700 ± 2100 nM; on FPR2 it was 510 ± 190 nM. Also, the Emax on FPR1 was 110%; at FPR2, 90%. The “Ca2+ flux mouse neutrophils efficacy” value with mouse neutrophils stood at 70%.

As for `COc1ccc(-c2csc(=O)n2CC(=O)Nc2ccc(Br)cc2)cc1` [9e, N-(4-Bromophenyl)-2-[4-(4-methoxyphenyl)-2-oxothiazol-3-yl]acetamide], the EC50 amounted to 7400 ± 2300 nM in the test with human neutrophils, 2600 ± 600 nM on FPR1, 1800 ± 160 nM at FPR2 and 36100 ± 3300 nM at FPR3. Besides, the figures for the Emax on FPR1, on FPR2 and on FPR3 were 110%, 100% and 85%, respectively.

As for `COc1cccc(-c2csc(=O)n2CC(=O)Nc2ccc(Br)cc2)c1` [9d, N-(4-Bromophenyl)-2-[4-(3-methoxyphenyl)-2-oxothiazol-3-yl]-acetamide], the EC50 with human neutrophils stood at 1300 ± 300 nM; at FPR3 it was 5100 ± 1700 nM. For the same compound, the figures for the Emax on FPR1, on FPR2 and at FPR3 were 90%, 120% and 100%, respectively.

On to `Cc1nn(CC(=O)Nc2ccc(Br)cc2)c(=O)cc1-c1ccccc1` [7b, N-(4-Bromophenyl)-2-[3-methyl-6-oxo-4-phenylpyridazin-1(6H)-yl]acetamide], for which the EC50 in the test on human neutrophils is 200 ± 56 nM; on FPR2 it was 150 ± 52 nM; at FPR3, 970 ± 230 nM. Moreover, the results for the Emax at FPR2 and on FPR3 were 115% and 95%, respectively. Moreover, the “Ca2+ flux mouse neutrophils efficacy” value with mouse neutrophils was determined as 75%.

For the compound `COc1cccc(Cc2c(C)c(C)nn(CC(=O)Nc3ccc(Br)cc3)c2=O)c1` [4a, N-(4-Bromophenyl)-2-[5-(3-methoxybenzyl)-3,4-dimethyl-6-oxopyridazin-1(6H)-yl]acetamide], the EC50 in the test with human neutrophils came to 6 ± 2 nM; on FPR3, 40 ± 11 nM. The Emax was 85% at FPR1, 80% at FPR2 and 165% on FPR3. Further, in the test with mouse neutrophils, the “Ca2+ flux mouse neutrophils EC50” value was “complete inactivity”. Also, the “Ca2+ flux mFpr1-RBL EC50” value at mouse Fpr1 is on record as “complete inactivity”. For the same compound, on mouse Fpr2, the “Ca2+ flux mFpr2-RBL EC50” value was “complete inactivity”.

For `CC1=NN(CC(=O)Nc2ccc(Br)cc2)C(=O)CC1C` (racemic) [(±)-6a, (±)N-(4-Bromophenyl)-2-[3,4-dimethyl-6-oxo-5,6-dihydropyridazin-1(4H)-yl]acetamide], the “Ca2+ flux human neutrophils efficacy” value in the test with human neutrophils amounted to 115%. Besides, on FPR1, the “Ca2+ flux FPR1-HL60 efficacy” value was found to be 60%. Also, the “Ca2+ flux FPR2-HL60 efficacy” value at FPR2 amounted to 120%. Further, at FPR3, the “Ca2+ flux FPR3-HL60 efficacy” value was 150%. The “Ca2+ flux mFpr1-RBL efficacy” value at mouse Fpr1 is on record as 70%.
